Laboratory results reported in publication PMC3086571 (Organometallics, 2011).

Tests used:
[1] = system: A549 cells (nonsmall cell lung carcinoma); test: MTT cytotoxicity assay, A549; format: cell-based; settings: Homo sapiens, A549, 96 h, read-out: IC50 A549
In short: (§1)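 Adherent monolayers grown in supplemented MEM with 10% heat-inactivated FBS at 37 °C, 5% CO2. Cells were trypsinised and seeded at 4 × 10^3 (A549), 1.5 × 10^3 (CH1) or 2.5 × 10^3 (SW480) per well, then left 24 h. Compound dilutions in complete medium were applied for 96 h. MTT was added for 4 h and formazan dissolved in DMSO; OD read at 550/690 nm versus untreated controls. IC50 was interpolated from the curves; ≥3 independent experiments, triplicates.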

[2] = system: CH1 cells (ovarian carcinoma); test: MTT cytotoxicity assay, CH1; format: cell-based, human; settings: for IC50: Homo sapiens, CH1, 96 h, read-out: IC50 CH1; for capacity of inhibiting tumor cell proliferation in vitro: CH1 ovarian cancer cells
In short: as §1

[3] = system: SW480 cells (colon carcinoma); test: MTT cytotoxicity assay, SW480; format: cell-based; settings: Homo sapiens, SW480, 96 h, read-out: IC50 SW480
In short: as §1

topoisomerase II = settings: electrophoretic assay with plasmid DNA; cited from earlier work
Aqueous stability [4] = format: physicochemical; settings: for Stability (amount of aqua complex in the solution), 1H NMR: D2O, after 18 or 24 h incubation (NMR: 18 h)
In short: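 Test compound (1−2 mg/mL) dissolved in D2O; 1H NMR spectra recorded immediately after dissolution and again after 18 h to follow chlorido-to-aqua exchange.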

Aqueous stability [5] = format: physicochemical; settings: water, 25 °C, after 18 or 24 h incubation
rat skeletal myoblasts = settings: in vitro, preliminary; cited from earlier work

Stability (amount of aqua complex in the solution), 1H NMR (Aqueous stability [4]) [%]	Stability (amount of aqua complex in the solution), CZE-ICP-MS (Aqueous stability [5]) [%]	free ligand from decomposition of the aqua species (Aqueous stability [4]; aqueous solution, over 24 h)	Compound	IC50 [1] [µM]	IC50 [2] [µM]	IC50 [3] [µM]	topoisomerase II inhibition (topoisomerase II)	capacity of inhibiting tumor cell proliferation in vitro [2]	sensitivity of CH1 cells relative to SW480 cells ([2]; ratio of IC50 SW480 / CH1)	cytotoxic activity in rat skeletal myoblasts (rat skeletal myoblasts)
90	87		Chlorido(η^6-p-cymene)(cinoxacinato-κ^2O,O)ruthenium(II) [Compound 3]					inactive		
94	93		Chlorido(η^6-p-cymene)(nalidixicato-κ^2O,O)ruthenium(II) [Compound 2]					inactive		
45	56	more than 40%	CC1COc2c(N3CCN(C)CC3)c(F)cc3c(=O)c(C(=O)[O-])cn1c23.Cc1ccc(C(C)C)cc1.[Cl-].[Ru+2] (centres unmarked) [Compound 1, chlorido(η^6-p-cymene)(ofloxacinato-κ^2O,O)ruthenium(II)]				very little topoisomerase II inhibition	moderate	about 10 times	no significant activity

More lines, now with the values behind:

Compound	Stability (amount of aqua complex in the solution), 1H NMR (Aqueous stability [4]) [%]	Stability (amount of aqua complex in the solution), CZE-ICP-MS (Aqueous stability [5]) [%]	free ligand from decomposition of the aqua species (Aqueous stability [4]; aqueous solution, over 24 h)	IC50 [1] [µM]	IC50 [2] [µM]	IC50 [3] [µM]	topoisomerase II inhibition (topoisomerase II)	capacity of inhibiting tumor cell proliferation in vitro [2]	sensitivity of CH1 cells relative to SW480 cells ([2]; ratio of IC50 SW480 / CH1)	cytotoxic activity in rat skeletal myoblasts (rat skeletal myoblasts)
CC1COc2c(N3CCN(C)CC3)c(F)cc3c(=O)c(C(=O)O)cn1c23 (centres unmarked) [oflo-H, ofloxacin, reference compound]				> 320	> 320	> 320	very little topoisomerase II inhibition			
CCn1cc(C(=O)O)c(=O)c2ccc(C)nc21 [nal-H, nalidixic acid]				> 320	> 320	> 320				
CCn1nc(C(=O)O)c(=O)c2cc3c(cc21)OCO3 [cin-H, cinoxacin]				> 320	> 320	> 320				
